From ChEMBL document CHEMBL1155744, “Cytotoxic dolabellane diterpenes from the Formosan soft coral Clavularia inflata” (2001)
Values after ≈ are worked out from the molar mass of the structure shown.

What was measured:
Format in all cases: functional
Conditions in all cases: read-out: ED50 (the source's name)
A549 = assay: Cytotoxicity against human A549 cells
How it was run: (§1)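 Cell lines were obtained from the American Type Culture Collection. Cytotoxicity was tested in vitro, and values are reported as ED50 in µg/mL.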

HT-29 = assay: Cytotoxicity against human HT-29 cells; how it was run: as §1
P388 = assay: Cytotoxicity against mouse P388 cells
How it was run: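 Mouse lymphocytic leukemia P-388 cells were supplied by the Pezzuto laboratory at the University of Illinois at Chicago. Cytotoxicity was tested in vitro, and values are reported as ED50 in µg/mL.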

`C=C1CC/C=C(\C)CCC2=C(C(C)C)C(=O)C[C@@]2(C)CC1=O` was tested, and the EC50 (A549) was > 50 µg/mL, the EC50 (HT-29) was > 50 µg/mL and the EC50 (P388) was 3.89 µg/mL (≈ 12.9 µM).
`C=C1CC/C=C(\C)CCC2=C(C(C)C)C(=O)C[C@@]2(C)C[C@H]1O` (relative stereo) gave an EC50 (A549) of 8.1 µg/mL (≈ 26.8 µM), an EC50 (HT-29) of 9.19 µg/mL (≈ 30.4 µM) and an EC50 (P388) of 3.82 µg/mL (≈ 12.6 µM).
`C=C1CC[C@H]2O[C@@]2(C)C/C=C2/[C@@H](C(C)C)C(=O)C[C@]2(C)CC1=O` (relative stereo) showed an EC50 (A549) of 8.56 µg/mL (≈ 27.1 µM), an EC50 (HT-29) of 7.84 µg/mL (≈ 24.8 µM) and an EC50 (P388) of 2.48 µg/mL (≈ 7.84 µM).
For `C=C1CC[C@@H](OO)C(=C)CCC2=C(C(C)C)C(=O)C[C@@]2(C)CC1=O` (relative stereo), the EC50 (A549) was 0.57 µg/mL (≈ 1.71 µM), the EC50 (HT-29) was 0.31 µg/mL (≈ 0.932 µM) and the EC50 (P388) was 0.052 µg/mL (≈ 0.156 µM).
In the case of `C=C1CC/C=C(\C)C/C=C2/[C@@H](C(C)C)C(=O)C[C@]2(C)CC1=O` (relative stereo), the EC50 (A549) was > 50 µg/mL, the EC50 (HT-29) was 27.3 µg/mL (≈ 90.9 µM) and the EC50 (P388) was 2.6 µg/mL (≈ 8.65 µM).
For `C=C1CC/C=C(\C)C[C@H]2O[C@@]23[C@@H](C(C)C)C(=O)C[C@]3(C)CC1=O` (relative stereo), the EC50 (A549) was 7.74 µg/mL (≈ 24.5 µM), the EC50 (HT-29) was 6.39 µg/mL (≈ 20.2 µM) and the EC50 (P388) was 3.83 µg/mL (≈ 12.1 µM).
